The source of these data is article PMC10132129 (RSC Advances, 2023).

For experiment [1], the system named is streptozotocin-induced diabetic male rats. Put plainly: Serum biochemical estimation in diabetic rats. Particulars: for Fasting plasma glucose / Fasting plasma glucose % reduced / Serum insulin / Serum insulin % increased: 5 mg kg^−1 b.w. The class given is in vivo, albino rats. Put shortly: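 STZ-diabetic male rats (55 mg kg−1 ip; FPG >250 mg dL−1) dosed orally 9 weeks in 0.5% Na-CMC; n = 6. Fasting retro-orbital blood taken under diethyl ether at weeks 0, 5, 9; serum spun 3500 rpm, 15 min. FPG by glucometer; ALT, AST, ALP, creatinine by commercial kits. Mean ± SD; one-way ANOVA with Tukey test.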

Experiment [2] shares this test system. Put plainly: Copulatory. The class given is in vivo, albino rats. Particulars: 5 mg kg^−1 b.w; day 63. The method in brief:
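STZ-diabetic males dosed orally for 9 weeks; tested on day 63. Females were ovariectomized and primed sc with 3-benzoyloxy-17b-estrol 48 h before and progesterone 500 μg 4 h before testing. Males adapted 10 min under dim red light, then paired 1:1. Mount, intromission and ejaculation latencies/frequencies and post-ejaculatory interval recorded; n = 6.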

The test system is the same in experiment [3]. Put plainly: Histopathological examination of testes. The format is in vivo, albino rats. Particulars: 9 weeks. Put shortly:
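Testes from 9-week-dosed diabetic rats fixed in 10% formalin, paraffin-embedded, cut at 5 μm and H&E-stained; examined at ×400. Tubule diameter and epithelial height measured on 20 near-circular seminiferous tubule cross-sections from three slides (lower, middle, upper testis). n = 6; mean ± SD.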

For a further experiment, the target named is human PDE5A (Homo sapiens, UniProt O76074). Put plainly: In vitro PDE5 inhibitory activity. The format is biochemical. The note with it: read-out: % Inhibition of PDE5.
The subject of experiment [4] is streptozotocin-induced diabetic male rats. Put plainly: Epididymal sperm characteristics. The class given is in vivo, albino rats. The note with it: 5 mg kg^−1 b.w, 9 weeks. Put shortly:
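After 9 weeks' oral dosing of STZ-diabetic rats, cauda epididymal semen was diluted with normal saline in a red-cell pipette (0.5 to 101 mark). Count in Neubauer chamber at ×40, expressed as million cells per mL. Viability by eosin–nigrosin mixed 1:1 for 5 min, ~200 cells scored; unstained cells counted as live. Smears air-dried for morphology; n = 6.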

The test system is the same in experiment [5]. Put plainly: Body weight and relative reproductive organ weight in diabetic rats. The format is in vivo, albino rats. The note with it: 5 mg kg^−1 b.w. Put shortly:
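Male albino rats (190–200 g), fasted overnight, given STZ 55 mg kg−1 ip with 5% glucose to drink; FPG >250 mg dL−1 at 72 h defined diabetes. Body weight recorded weeks 0, 5, 9. Organs weighed post-mortem; relative weight = organ/body weight × 100.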

The test system is the same in experiment [6]. Put plainly: Mating test. The format is in vivo, albino rats. Particulars: 5 mg kg^−1 b.w. The method in brief:
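In week 8, each treated diabetic male was housed 5 days with two virgin females. Daily vaginal smears checked for sperm. Sperm-positive females were kept 10 days, then euthanised (diethyl ether overdose) to count fetuses and corpora lutea. Mating success = females mated / females paired; male fertility = fetuses / corpora lutea.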

The nature of experiment [7]: ABTS^+· radical scavenging assay. The format is biochemical. The note with it: read-out: IC50 against ABTS^+· free radical. Put shortly:
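Radical-scavenging assay: test compound at 25–100 μg mL−1 mixed with ABTS+· solution and incubated 37 °C, 6 min. Absorbance read at 750 nm against blank. Ascorbic acid was the standard. Triplicate runs; IC50 reported.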

Setting [8] is: 9 weeks treatment, vs diabetic control.

Each structure is given as a SMILES string. Structures can show the parent of a compound that is named as a salt. Marks after values point to notes of the source that are not given here.

In the case of `CCCc1nn(C)c2c(=O)[nH]c(-c3cc(S(=O)(=O)N4CCN(C)CC4)ccc3OCC)nc12` [Sildenafil citrate], in experiment [1] (9 weeks), the Fasting plasma glucose was 190.67 ± 5.79 mg/dL, the “Fasting plasma glucose % reduced” value is recorded as 45.28 ± 2.37%, the Serum insulin is 6.82 ± 0.14 mIU L^−1 and the “Serum insulin % increased” value is reported as 99.58 ± 9.18%. In addition, in experiment [1] (0 week), the Fasting plasma glucose is 348.67 ± 6.80^c mg dL^−1 and the Serum insulin was 3.43 ± 021^c mIU L^−1. In experiment [1] (5 weeks), the Fasting plasma glucose was 219.17 ± 5.38 mg/dL, the “Fasting plasma glucose % reduced” value is 37.12 ± 2.15%, the Serum insulin is 6.00 ± 0.29 mIU L^−1 and the “Serum insulin % increased” value was 75.37 ± 3.54%. Besides, in experiment [1] (setting [8]), the “Creatinine (Cr) level” value is “remarkable reduction”, the “Total bilirubin (TBIL) level” value is “remarkable reduction”, the “Total protein (TP) level” value is “significant recovery” and the “Urea (U) level” value is reported as “remarkable reduction”. In experiment [2], the Ejaculatory latency is 948.83 ± 32.29^a sec, the Intromission frequency is on record as 8.20 ± 0.55^by no, the Intromission latency is given as 805.33 ± 23.84^bx sec and the Mount frequency is reported as 578.50 ± 38.01^cy sec. In experiment [2], the Mount latency is listed as 539.67 ± 27.06^x sec and the Post ejaculatory interval was 1311.67 ± 95.19 s. Moreover, in experiment [3] (5 mg kg^−1 b.w), the “Height of seminiferous epithelium” value is given as 70.60 ± 3.10^z μm and the “Mean seminiferous tubule diameter” value is 217.00 ± 15.14^y μm. Further, the “Mean Johnson's score” value in experiment [3] (5 mg kg^−1 b.w, range 1–10) is 9.30 ± 0.48^z. In addition, the “Testicular histology (H&E)” value in experiment [3] (oral treatment) is “marked development in the testicular structure”. For the same compound, at human PDE5A, the inhibition at 2.5 µg/mL was 48.1 ± 1.48%, the inhibition at 5 µg/mL turned out to be 67.8 ± 1.21%, the inhibition at 7.5 µg/mL stood at 84.1 ± 0.86% and the inhibition at 10 µg/mL turned out to be 97.3 ± 1.64%. Also, in experiment [4], the “Detached head from sperm” value is 9.67 ± 2.73^z %, the Sperm abnormalities was 9.83 ± 0.75^ay %, the Sperm count is listed as 56.69 ± 1.37 million cells per mL and the “Sperm count % reduced” value stood at 24.24 ± 3.66%. For the same compound, in experiment [4], the Sperm motility is 68.67 ± 3.14^by % and the Sperm viability was 68.17 ± 2.56^cz %. In addition, in experiment [5] (9 weeks), the Body weight was 179.50 ± 5.05 g and the “Body weight % changed” value was −10.32 ± 3.18%. Further, the Body weight in experiment [5] (0 week) is listed as 200.33 ± 6.68 g. In experiment [5] (5 weeks), the Body weight is 170.83 ± 6.79 g and the “Body weight % changed” value is recorded as −14.69 ± 3.27%. Moreover, in experiment [6], the Male fertility is reported as 83.85 ± 3.98^z %, the Mating success came to 83.34%, the “No. of corpora lutea/rat” value came to 12.40 ± 0.52 and the No. of fetuses/rat is listed as 10.40 ± 0.70^z. In experiment [6] (of 12 females paired), the “No. of females mated” value came out at 10 and the “No. of females pregnant” value is on record as 10.

As for `O=C1O[C@H]([C@@H](O)CO)C(O)=C1O` [ascorbic acid], in experiment [7], the IC50 stood at 169 ± 12.9 µM.
